# Laboratory results as given in ChEMBL document CHEMBL3351938, “C5-Alkyl-2-methylurea-Substituted Pyridines as a New Class of Glucokinase Activators” (ACS Med Chem Lett, 2014).
# Legend:
# [1] = substrate: CCc1ncccc1Oc1cc(CC(C)C)cnc1NC(=O)NC; assay: (§1) Activity of human recombinant Glucokinase measured over 5 mins by spectrophotometry
# Summary of the method: (§2)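 S_0.5 (K_m for glucose) measured with recombinant human GK; duplicate determinations (n = 2).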
# [2] = substrate: CCn1nccc1Oc1cc(CN2CCOCC2)cnc1NC(=O)NC; assay: as §1; summary of the method: as §2
# [3] = substrate: CCn1nccc1Oc1cc(CCCCOC)cnc1NC(=O)NC; assay: as §1; summary of the method: as §2
# [4] = substrate: CCn1nccc1Oc1cc(CCCC(C)(C)O)cnc1NC(=O)NC; assay: as §1; summary of the method: as §2
# [5] = substrate: CCn1nccc1Oc1cc(C[C@H]2CC[C@@H](O)CC2)cnc1NC(=O)NC; assay: as §1; summary of the method: as §2
# [6] = substrate: CCc1ncccc1Oc1cc(CCCOC)cnc1NC(=O)NC; assay: as §1; summary of the method: as §2
# [7] = substrate: CCn1nccc1Oc1cc(C[C@H]2C[C@@](C)(O)C2)cnc1NC(=O)NC; assay: as §1; summary of the method: as §2
# [8] = substrate: CCn1nccc1Oc1cc(C[C@H]2CC[C@H](O)CC2)cnc1NC(=O)NC; assay: as §1; summary of the method: as §2
# [9] = substrate: CCc1ncccc1Oc1cc(CCCCOC)cnc1NC(=O)NC; assay: as §1; summary of the method: as §2
# [10] = substrate: CNC(=O)Nc1ncc(CC2CCOCC2)cc1Oc1ccnn1C(C)C; assay: as §1; summary of the method: as §2
# [11] = substrate: CCc1ncccc1Oc1cc(CCCCO)cnc1NC(=O)NC; assay: as §1; summary of the method: as §2
# [12] = substrate: CCOCCc1cnc(NC(=O)NC)c(Oc2cccnc2CC)c1; assay: as §1; summary of the method: as §2
# [13] = substrate: CCn1nccc1Oc1cc(C(O)C2CCOCC2)cnc1NC(=O)NC; assay: as §1; summary of the method: as §2
# [14] = substrate: CCn1nccc1Oc1cc(C[C@H]2CCO[C@H](COC)C2)cnc1NC(=O)NC; assay: as §1; summary of the method: as §2
# [15] = substrate: CCn1nccc1Oc1cc(C[C@H]2C[C@@H](O)C2)cnc1NC(=O)NC; assay: as §1; summary of the method: as §2
# [16] = substrate: CCn1nccc1Oc1cc(C[C@H]2C[C@H](O)C2)cnc1NC(=O)NC; assay: as §1; summary of the method: as §2
# [17] = substrate: CCn1nc(COC)cc1Oc1cc(CC2CCOCC2)cnc1NC(=O)NC; assay: as §1; summary of the method: as §2
# [18] = substrate: CCn1nccc1Oc1cc(C[C@@H]2CCO[C@@H](COC)C2)cnc1NC(=O)NC; assay: as §1; summary of the method: as §2
# [19] = substrate: CCc1ncccc1Oc1cc(CC2CCOCC2)cnc1NC(=O)NC; assay: as §1; summary of the method: as §2
# [20] = substrate: CCn1nccc1Oc1cc(C[C@H]2CC[C@@](C)(O)CC2)cnc1NC(=O)NC; assay: as §1; summary of the method: as §2
# [21] = substrate: CCc1ncccc1Oc1cc(CC2CCCCC2)cnc1NC(=O)NC; assay: as §1; summary of the method: as §2
# [22] = substrate: CCn1nccc1Oc1cc(C[C@H]2CC[C@](C)(O)CC2)cnc1NC(=O)NC; assay: as §1; summary of the method: as §2
# [23] = substrate: CCn1nccc1Oc1cc(CC2CCOCC2)cnc1NC(=O)NC; assay: as §1; summary of the method: as §2
protein,measurement,setting,value
"Hexokinase-4 (Homo sapiens), P35557 (protein) MLDDRARMEAAKKEKVEQILAEFQLQEEDLKKVMRRMQKEMDRGLRLETHEEASVKMLPTYVRSTPEGSEVGDFLSLDLGGTNFRVMLVKVGEGEEGQWSVKTKHQMYSIPEDAMTGTAEMLFDYISECISDFLDKHQMKHKKLPLGFTFSFPVRHEDIDKGILLNWTKGFKASGAEGNNVVGLLRDAIKRRGDFEMDVVAMVNDTVATMISCYYEDHQCEVGMIVGTGCNACYMEEMQNVELVEGDEGRMCVNTEWGAFGDSGELDEFLLEYDRLVDESSANPGQQLYEKLIGGKYMGELVRLVLLRLVDENLLFHGEASEQLRTRGAFETRFVSQVESDTGDRKQIYNILSTLGLRPSTTDCDIVRRACESVSTRAAHMCSAGLAGVINRMRESRSEDVMRITVGVDGSVYKLHPSFKERFHASVRRLTPSCEITFIESEEGSGRGAALVSAVACKKACMLGQ",Km,[1],660 µM
same,Km,[2],860 µM
same,Km,[3],860 µM
same,Km,[4],840 µM
same,Km,[5],760 µM
same,Km,[6],870 µM
same,Km,[7],820 µM
same,Km,[8],710 µM
same,Km,[9],820 µM
same,Km,[10],950 µM
same,Km,[11],850 µM
same,Km,[12],880 µM
same,Km,[13],1200 µM
same,Km,[14],940 µM
same,Km,[15],720 µM
same,Km,[16],630 µM
same,Km,[17],850 µM
same,Km,[18],880 µM
same,Km,[19],850 µM
same,Km,[20],560 µM
same,Km,[21],760 µM
same,Km,[22],690 µM
same,Km,[23],840 µM
